# Published values pooled from the literature.
# Protocols differ between the studies behind these lines.
# Target: Serine/threonine-protein kinase pim-1 (PIM1, Homo sapiens, UniProt P11309)
SMILES,observed,technique,tested at,remaining binding [%]
C[C@@H](c1ccc(-n2cnc3c(N)ncnc32)cc1)N1CCc2nn(C)c(Cc3ccccc3)c2C1=O,binding,competition with immobilised ligand,0.1 µM,97
CNC(=O)[C@@H]1CC[C@@H](n2c(-c3ccc4cnccc4c3)nc3ccc(C(=O)NCc4cccc(C(N)=O)c4)cc32)C1,binding,competition with immobilised ligand,1 µM,100
CCN1CCN(Cc2ccc(C(=O)Nc3ccc(C)c(Oc4ccc5c(c4)CC(=O)N5)c3)cc2C(F)(F)F)CC1,binding,competition with immobilised ligand,1 µM,100
CN(CCCC(F)(F)F)c1nccc(-c2cnn3ncccc23)n1,binding,,1 µM,98
CC(=O)C1=C(C)N(c2cccc(C(F)(F)F)c2)C(=O)N[C@@H]1c1ccc(C#N)nc1,cell-free assay,competition with immobilised ligand,1 µM,100
CC(C)(C)c1ccc(-c2nc(CBr)nn2-c2cccc(O)c2)cc1,cell-free assay,competition with immobilised ligand,10 µM,90
CN(c1nccc(-c2cnn3ncccc23)n1)C1CC1,binding,,1 µM,100
O=C(c1ccc(Nc2nccc(-c3cc4ccccc4s3)n2)cc1)N1CCC(N2CCCC2)CC1,binding,competition with immobilised ligand,1 µM,75
c1cncc(-c2cccc(Nc3nccc(NC4CCCCC4)n3)c2)c1,binding,competition with immobilised ligand,10 µM,42
O=C(NCC1CCOCC1)c1n[nH]cc1NC(=O)c1c(F)cccc1F,binding,competition with immobilised ligand,1 µM,100
C[C@H](c1ccc(F)cc1)N(Cc1cccc(C(=O)O)c1)C(=O)c1cnc2ccccc2c1,cell-free assay,competition with immobilised ligand,1 µM,100
O=C(NCCCN1CCOCC1)c1ccc(Nc2ncc(Cl)c(-c3ccc(Cl)s3)n2)cc1,binding,competition with immobilised ligand,1 µM,100
Cn1nc(C(=O)NCc2ccc(C(=O)O)cc2)cc1-c1ccc2[nH]ccc2c1,cell-free assay,competition with immobilised ligand,0.1 µM,91
C[C@H]1CCN(c2nccc(-c3cnn4ncccc34)n2)C1,binding,,1 µM,83
CCC(=N\O)/C(C)=C/c1ccc(F)cc1,cell-free assay,competition with immobilised ligand,1 µM,85
C[C@@H]1CN(c2ccc3ncc(-c4ccc5[nH]nc(C6CC6)c5c4)n3n2)C[C@H](C)O1,binding,competition with immobilised ligand,50 nM,66
N[C@@H]1CCN(c2nccc(-c3cnn4ncccc34)n2)C1,binding,,1 µM,100
CNC(=O)c1ccc(Nc2ncc(C(F)(F)F)c(NCc3nccnc3N(C)S(C)(=O)=O)n2)cc1,cell-free assay,competition with immobilised ligand,0.1 µM,93
Cc1cnn2ncc(-c3ccnc(N(C)C)n3)c2c1,binding,,1 µM,80
O=C(c1ccc(Nc2ncc(Cl)c(-c3ccc(Cl)s3)n2)cc1)N1CCC(N2CCCC2)CC1,binding,competition with immobilised ligand,1 µM,87
C=CC(=O)N1CCC(C(=O)NCC(=O)N2CCN(c3nc(-c4cnc(N)nc4C(F)F)nc(N4CCOCC4)n3)CC2)CC1,binding,competition with immobilised ligand,1 µM,95
O=C1NC(c2ccccn2)Sc2ccccc21 (centres unmarked),cell-free assay,competition with immobilised ligand,1 µM,82
F[C@@H]1CCN(c2nccc(-c3cnn4ncccc34)n2)C1,binding,,1 µM,100
COc1ncc2cc3ccccc3nc2c1C#N,cell-free assay,competition with immobilised ligand,5 µM,87
c1cnn2ncc(-c3ccnc(N4CCC45COC5)n3)c2c1,binding,,1 µM,71
Cc1cc(C)c(-n2ccn3nc(-c4cccnc4)cc23)cc1NC(=O)c1cc(C#N)cc(S(F)(F)(F)(F)F)c1,cell-free assay,competition with immobilised ligand,0.1 µM,92
